Results on 20 compounds are retold here after ChEMBL document CHEMBL1126631, “Synthesis and biological activities of angiotensin II, Sarilesin, and Sarmesin analogues containing Aze or Pip at position 7” (J Med Chem, 1993).

As usually defined, the pA2 is the negative logarithm of the molar antagonist concentration that doubles the agonist concentration needed for the same response.

Where only a bound is given, the exact number is not on record here.

The target of assay [1] is Angiotensin II receptor (Rattus norvegicus) (UniProt P29089+P25095+P35351). The assay can be described thus: Evaluated for its agonistic activity using rat uterus bioassay in Dawley rats (% of ANG II). The assay is classed as functional, tissue-based. In outline:
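Defatted uterine horns from diethylstilbestrol-primed virgin Sprague–Dawley rats (150–250 g), suspended under 1-g tension in a 3-mL oxygenated bath (150 mM NaCl, 5.6 mM KCl, 0.18 mM NaHCO3, 1.4 mM glucose, pH 7.0). Isotonic contractions recorded; activity found by matching the response to an equivalent human ANGII response. Values are means of the stated number of experiments.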

For the next assay, the target named is T1, Angiotensin II receptor (Rattus norvegicus, UniProt P29089+P25095+P35351).
T1 sequence (P29089 whole entry): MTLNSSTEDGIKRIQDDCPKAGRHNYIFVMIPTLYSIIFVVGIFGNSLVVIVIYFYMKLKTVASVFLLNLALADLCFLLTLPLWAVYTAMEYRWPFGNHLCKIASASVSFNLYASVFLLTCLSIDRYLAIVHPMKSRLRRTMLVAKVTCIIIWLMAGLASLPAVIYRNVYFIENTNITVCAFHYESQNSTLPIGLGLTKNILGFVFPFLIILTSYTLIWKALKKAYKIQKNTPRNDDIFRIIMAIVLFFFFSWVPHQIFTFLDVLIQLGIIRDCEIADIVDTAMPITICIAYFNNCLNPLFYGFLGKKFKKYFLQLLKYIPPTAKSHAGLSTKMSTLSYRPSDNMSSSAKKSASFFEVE
T1 sequence (P25095 whole entry): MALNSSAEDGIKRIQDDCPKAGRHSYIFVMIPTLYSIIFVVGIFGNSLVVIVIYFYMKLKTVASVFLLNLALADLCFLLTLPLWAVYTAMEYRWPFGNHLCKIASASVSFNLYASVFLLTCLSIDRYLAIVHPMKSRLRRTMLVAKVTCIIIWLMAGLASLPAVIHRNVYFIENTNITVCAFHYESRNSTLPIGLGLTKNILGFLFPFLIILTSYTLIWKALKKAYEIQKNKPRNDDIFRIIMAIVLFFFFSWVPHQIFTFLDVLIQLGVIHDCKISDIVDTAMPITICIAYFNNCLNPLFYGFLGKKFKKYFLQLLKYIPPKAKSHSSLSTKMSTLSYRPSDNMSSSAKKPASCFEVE
T1 sequence (P35351 whole entry): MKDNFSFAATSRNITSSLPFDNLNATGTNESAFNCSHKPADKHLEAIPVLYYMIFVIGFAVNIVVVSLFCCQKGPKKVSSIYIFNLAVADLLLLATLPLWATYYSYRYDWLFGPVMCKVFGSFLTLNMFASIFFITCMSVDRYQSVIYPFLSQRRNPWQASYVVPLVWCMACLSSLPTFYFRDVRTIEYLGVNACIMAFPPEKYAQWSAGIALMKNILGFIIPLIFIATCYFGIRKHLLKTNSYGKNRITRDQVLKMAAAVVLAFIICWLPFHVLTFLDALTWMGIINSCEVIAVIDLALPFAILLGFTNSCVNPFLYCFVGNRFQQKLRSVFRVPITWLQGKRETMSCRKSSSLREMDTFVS
Nature of the assay: Antagonistic activity (pA2) was determined as the negative logarithm of the concentration required to reduce the response to an EC50 dose of ANG II to the response to half the EC50. The assay is classed as functional. In outline: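 Isolated uterine horns (defatted) from diethylstilbestrol-primed virgin Sprague–Dawley rats (150–250 g), held under 1-g tension in a 3-mL bath of 150 mM NaCl, 5.6 mM KCl, 0.18 mM NaHCO3, 1.4 mM glucose, pH 7.0, oxygenated. Isotonic contractions recorded. Human ANGII as standard; values are means of the stated number of experiments.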

Compound `CC[C@H](C)[C@H](NC(=O)[C@H](Cc1ccc(O)cc1)NC(=O)[C@@H](NC(=O)[C@@H](N)CCCN=C(N)N)C(C)C)C(=O)N[C@@H](Cc1c[nH]cn1)C(=O)N1CCC1C(=O)N[C@@H](Cc1ccccc1)C(=O)O` (stereo not given in full) yielded an Agonist activity in assay [1] of 35.
For the compound `CC[C@H](C)[C@H](NC(=O)[C@H](Cc1ccc(OC)cc1)NC(=O)[C@@H](NC(=O)[C@@H](N)CCCN=C(N)N)C(C)C)C(=O)N[C@@H](Cc1c[nH]cn1)C(=O)N1CC[C@H]1C(=O)N[C@@H](Cc1ccccc1)C(=O)O`, the pA2 at Angiotensin II receptor is given as < 5.
`CC[C@H](C)[C@H](NC(=O)[C@@H]1CCN1C(=O)[C@H](Cc1c[nH]cn1)NC(=O)[C@@H](NC(=O)[C@H](Cc1ccc(O)cc1)NC(=O)[C@@H](NC(=O)[C@H](CCCN=C(N)N)NC(=O)C(C)(C)N)C(C)C)[C@@H](C)CC)C(=O)O` had a pA2 on Angiotensin II receptor of 7.1.
In turn, `CC[C@H](C)[C@H](NC(=O)[C@H](Cc1ccc(O)cc1)NC(=O)[C@@H](NC(=O)[C@H](CCCN=C(N)N)NC(=O)C(C)(C)N)C(C)C)C(=O)N[C@@H](Cc1c[nH]cn1)C(=O)N1CCC1C(=O)N[C@@H](Cc1ccccc1)C(=O)O` (stereo not given in full) showed an Agonist activity in assay [1] of 34.
The same measure, in the same setting: then `CC[C@H](C)[C@H](NC(=O)[C@H](Cc1ccc(O)cc1)NC(=O)[C@@H](NC(=O)[C@H](CCCN=C(N)N)NC(=O)CNC)C(C)C)C(=O)N[C@@H](Cc1c[nH]cn1)C(=O)N1CCC1C(=O)N[C@@H](Cc1ccccc1)C(=O)O` (stereo not given in full), with 98.
Take `CC[C@@H](C)[C@H](NC(=O)C1CCN1C(=O)[C@H](Cc1c[nH]cn1)NC(=O)[C@@H](NC(=O)[C@H](Cc1ccc(O)cc1)NC(=O)[C@@H](NC(=O)[C@H](CCCN=C(N)N)NC(=O)CNC)C(C)C)[C@@H](C)CC)C(=O)O` (stereo not given in full): in assay [1], the Agonist activity was < 0.1.
Consider `CC[C@H](C)[C@H](NC(=O)[C@@H]1CCN1C(=O)[C@H](Cc1c[nH]cn1)NC(=O)[C@@H](NC(=O)[C@H](Cc1ccc(O)cc1)NC(=O)[C@@H](NC(=O)[C@H](CCCN=C(N)N)NC(=O)CNC)C(C)C)[C@@H](C)CC)C(=O)O`, for which the pA2 at Angiotensin II receptor worked out at 7.9.
`CC[C@H](C)[C@H](NC(=O)[C@H](Cc1ccc(O)cc1)NC(=O)[C@@H](NC(=O)[C@H](CCCN=C(N)N)NC(=O)C(C)(C)N)C(C)C)C(=O)N[C@@H](Cc1c[nH]cn1)C(=O)N1CCCC[C@@H]1C(=O)N[C@@H](Cc1ccccc1)C(=O)O`: in assay [1], the Agonist activity is 65.
For the compound `CC[C@H](C)[C@H](NC(=O)[C@H](Cc1ccc(OC)cc1)NC(=O)[C@@H](NC(=O)[C@@H](N)CCCN=C(N)N)C(C)C)C(=O)N[C@@H](Cc1c[nH]cn1)C(=O)N1CCCC[C@H]1C(=O)N[C@@H](Cc1ccccc1)C(=O)O`, the pA2 on Angiotensin II receptor is reported as < 5.
`CC[C@@H](C)[C@H](NC(=O)[C@H]1CCCCN1C(=O)[C@H](Cc1c[nH]cn1)NC(=O)[C@@H](NC(=O)[C@H](Cc1ccc(O)cc1)NC(=O)[C@@H](NC(=O)[C@H](CCCN=C(N)N)NC(=O)C(C)(C)N)C(C)C)[C@@H](C)CC)C(=O)O`: in assay [1], the Agonist activity is < 0.1.
Consider `CC[C@H](C)[C@H](NC(=O)[C@@H]1CCCN1C(=O)[C@H](Cc1c[nH]cn1)NC(=O)[C@@H](NC(=O)[C@H](Cc1ccc(O)cc1)NC(=O)[C@@H](NC(=O)[C@H](CCCN=C(N)N)NC(=O)CNC)C(C)C)[C@@H](C)CC)C(=O)O`, for which the Agonist activity in assay [1] was 0.1.
At Angiotensin II receptor, `CC[C@H](C)[C@H](NC(=O)[C@H](Cc1ccc(OC)cc1)NC(=O)[C@@H](NC(=O)[C@H](CCCN=C(N)N)NC(=O)CNC)C(C)C)C(=O)N[C@@H](Cc1c[nH]cn1)C(=O)N1CC[C@H]1C(=O)N[C@@H](Cc1ccccc1)C(=O)O` yielded a pA2 of 7.4.
Regarding `CC[C@H](C)[C@H](NC(=O)[C@H](Cc1ccc(OC)cc1)NC(=O)[C@@H](NC(=O)[C@H](CCCN=C(N)N)NC(=O)CNC)C(C)C)C(=O)N[C@@H](Cc1c[nH]cn1)C(=O)N1CCC[C@H]1C(=O)N[C@@H](Cc1ccccc1)C(=O)O`, the pA2 on Angiotensin II receptor was 7.7.
In turn, `CC[C@H](C)[C@H](NC(=O)[C@H](Cc1ccc(O)cc1)NC(=O)[C@@H](NC(=O)[C@H](CCCN=C(N)N)NC(=O)CNC)C(C)C)C(=O)N[C@@H](Cc1c[nH]cn1)C(=O)N1CCCC[C@@H]1C(=O)N[C@@H](Cc1ccccc1)C(=O)O` yielded an Agonist activity in assay [1] of 184.
`CC[C@H](C)[C@H](NC(=O)[C@@H]1CCCCN1C(=O)[C@H](Cc1c[nH]cn1)NC(=O)[C@@H](NC(=O)[C@H](Cc1ccc(O)cc1)NC(=O)[C@@H](NC(=O)[C@H](CCCN=C(N)N)NC(=O)CNC)C(C)C)[C@@H](C)CC)C(=O)O`: the pA2 on Angiotensin II receptor stood at 8.3.
On the same count and under the same terms, then `CC[C@H](C)[C@H](NC(=O)[C@H](Cc1ccc(OC)cc1)NC(=O)[C@@H](NC(=O)[C@H](CCCN=C(N)N)NC(=O)CNC)C(C)C)C(=O)N[C@@H](Cc1c[nH]cn1)C(=O)N1CCCC[C@H]1C(=O)N[C@@H](Cc1ccccc1)C(=O)O`, with 6.5; and `CC[C@H](C)[C@H](NC(=O)[C@@H]1CCCCN1C(=O)[C@H](Cc1c[nH]cn1)NC(=O)[C@@H](NC(=O)[C@H](Cc1ccc(O)cc1)NC(=O)[C@@H](NC(=O)[C@H](CCCN=C(N)N)NC(=O)C(C)(C)N)C(C)C)[C@@H](C)CC)C(=O)O`, with 7.6.
`CC[C@H](C)[C@H](NC(=O)[C@H](Cc1ccc(O)cc1)NC(=O)[C@@H](NC(=O)[C@H](CCCN=C(N)N)NC(=O)CNC)C(C)C)C(=O)N[C@@H](Cc1c[nH]cn1)C(=O)N1CCC[C@H]1C(=O)N[C@@H](Cc1ccccc1)C(=O)O` came in with an Agonist activity in assay [1] of 160.
In the case of `CC[C@@H](C)[C@H](NC(=O)C1CCN1C(=O)[C@H](Cc1c[nH]cn1)NC(=O)[C@@H](NC(=O)[C@H](Cc1ccc(O)cc1)NC(=O)[C@@H](NC(=O)[C@H](CCCN=C(N)N)NC(=O)C(C)(C)N)C(C)C)[C@@H](C)CC)C(=O)O` (stereo not given in full), the Agonist activity in assay [1] was < 0.1.
As to `CC[C@@H](C)[C@H](NC(=O)[C@H]1CCCCN1C(=O)[C@H](Cc1c[nH]cn1)NC(=O)[C@@H](NC(=O)[C@H](Cc1ccc(O)cc1)NC(=O)[C@@H](NC(=O)[C@H](CCCN=C(N)N)NC(=O)CNC)C(C)C)[C@@H](C)CC)C(=O)O`, the Agonist activity in assay [1] was < 0.1.
